Experimental data: ChEMBL document CHEMBL1124223, “1-Substituted 7-[3-[(ethylamino)methyl]-1-pyrrolidinyl]-6,8- difluoro-1,4-dihydro-4-oxo-3-quinolinecarboxylic acids. New quantitative structure-activity relationships at N1 for the quinolone antibacterials” (1988)
In brackets after ≈: the same amount, converted by molar mass.

Assays:
Escherichia coli [1] = test: Minimum inhibitory concentration against Escherichia coli (H560); type: functional
Method in brief: (§1)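 MICs were determined by standard microtitration against a panel of 11 bacterial strains. Aqueous stock solutions were prepared with 0.1 N sodium or potassium hydroxide.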

Pseudomonas aeruginosa = test: Minimum inhibitory concentration against Pseudomonas aeruginosa. (UI-18); type: functional; method in brief: as §1
Klebsiella pneumoniae = test: Minimum inhibitory concentration against Klebsiella pneumoniae (MGH-2); type: functional; method in brief: as §1
Staphylococcus aureus [2] = test: Minimum inhibitory concentration against Staphylococcus aureus (H-228).; type: functional; method in brief: as §1
Enterobacter = test: Minimum inhibitory concentration against gram-negative enterobacteriaceae.; type: functional
Method in brief: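 This value is the geometric mean of microtitration MICs for the Gram-negative Enterobacteriaceae strains in the 11-organism panel. Aqueous stocks were prepared in 0.1 N sodium or potassium hydroxide.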

Enterobacter cloacae = test: Minimum inhibitory concentration against Enterobacter cloacae. (MA2446).; type: functional
Streptococcus pneumoniae = test: Minimum inhibitory concentration against Streptococcus pneumoniae (SV-1).; type: functional; method in brief: as §1
Staphylococcus aureus [3] = test: Minimum inhibitory concentration against Staphylococcus aureus (UC76).; type: functional; method in brief: as §1
[4] = target: DNA gyrase (Escherichia coli) (UniProt P0AES6+P0AES4); test: Concentration required for 50% inhibition of gyrase.; type: protein-complex assay
Method in brief: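 DNA gyrase inhibition: the drug concentration (µg/mL) giving 50% inhibition (I50) was recorded, along with the lowest concentration inducing gyrase-mediated DNA cleavage. Data come from duplicate experiments with ±50% reproducibility.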

Enterococcus faecalis = test: Minimum inhibitory concentration against Streptococcus faecalis (MGH-2).; type: functional; method in brief: as §1
Streptococcus pyogenes = test: Minimum inhibitory concentration against Streptococcus pyogenes (C203).; type: functional; method in brief: as §1
Providencia rettgeri = test: Minimum inhibitory concentration against Providencia rettgeri. (M1771); type: functional; method in brief: as §1
Escherichia coli [5] = test: Minimum inhibitory concentration against Escherichia coli (vogel); type: functional; method in brief: as §1
Mus musculus [6] = test: In vivo activity against Pseudomonas aeruginosa (sc); type: functional; conditions: read-out: PD50
Method in brief: (§2)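 Median protective dose (PD50, mg/kg) measured in acute, lethal, systemic infections in female Charles River CD-1 mice. A single dose of compound was given at the time of bacterial challenge. Aqueous stock solutions were made with 0.1 N sodium or potassium hydroxide.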

Mus musculus [7] = test: In vivo activity against Streptococcus pneumoniae (sc); type: functional; conditions: read-out: PD50; method in brief: as §2
Mus musculus [8] = test: In vivo activity against Streptococcus pyogenes (po); type: functional; conditions: read-out: PD50; method in brief: as §2
Mus musculus [9] = test: In vivo activity against Streptococcus pyogenes (sc); type: functional; conditions: read-out: PD50; method in brief: as §2
Mus musculus [10] = test: In vivo activity against Escherichia coli (po); type: functional; conditions: read-out: PD50; method in brief: as §2
Mus musculus [11] = test: In vivo activity against Pseudomonas aeruginosa (po); type: functional; conditions: read-out: PD50; method in brief: as §2
Mus musculus [12] = test: In vivo activity against Streptococcus pneumoniae (po); type: functional; conditions: read-out: PD50; method in brief: as §2
Mus musculus [13] = test: In vivo activity against Escherichia coli (sc); type: functional; conditions: read-out: PD50; method in brief: as §2

| Compound | MIC (Escherichia coli [1]) [µg/mL] | MIC (Pseudomonas aeruginosa) [µg/mL] | MIC (Klebsiella pneumoniae) [µg/mL] | MIC (Staphylococcus aureus [2]) [µg/mL] | MIC (Enterobacter) [µg/mL] | MIC (Enterobacter cloacae) [µg/mL] | MIC (Streptococcus pneumoniae) [µg/mL] | MIC (Staphylococcus aureus [3]) [µg/mL] | IC50 [4] [µg/mL] | MIC (Enterococcus faecalis) [µg/mL] | MIC (Streptococcus pyogenes) [µg/mL] | MIC (Providencia rettgeri) [µg/mL] | MIC (Escherichia coli [5]) [µg/mL] | further results |
| --- | --- | --- | --- | --- | --- | --- | --- | --- | --- | --- | --- | --- | --- | --- |
| CCNCC1CCN(c2c(F)cc3c(=O)c(C(=O)O)cn(C4CCCC4)c3c2F)C1 (stereo not given) | 0.8 (≈ 1.91 µM) | 12.5 (≈ 29.8 µM) | 3.1 (≈ 7.39 µM) | 0.4 (≈ 0.954 µM) | 3.6 (≈ 8.58 µM) | 6.3 (≈ 15 µM) | 0.2 (≈ 0.477 µM) | 0.1 (≈ 0.238 µM) | 28 (≈ 66.8 µM) | 0.4 (≈ 0.954 µM) | 0.4 (≈ 0.954 µM) | 12.5 (≈ 29.8 µM) | 3.1 (≈ 7.39 µM) |  |
| CCNCC1CCN(c2c(F)cc3c(=O)c(C(=O)O)cn(C)c3c2F)C1 (stereo not given) | 0.1 (≈ 0.274 µM) | 1.6 (≈ 4.38 µM) | 0.4 (≈ 1.09 µM) | 1.6 (≈ 4.38 µM) | 0.53 (≈ 1.45 µM) | 1.6 (≈ 4.38 µM) | 0.4 (≈ 1.09 µM) | 0.2 (≈ 0.547 µM) | 7.5 (≈ 20.5 µM) | 1.6 (≈ 4.38 µM) | 0.4 (≈ 1.09 µM) | 1.6 (≈ 4.38 µM) | 0.4 (≈ 1.09 µM) |  |
| O=C(O)c1cn(C2CC2)c2cc(N3CCNCC3)c(F)cc2c1=O [CIPROFLOXACIN] | 0.025 (≈ 0.0754 µM) | 0.4 (≈ 1.21 µM) | 0.1 (≈ 0.302 µM) | 3.1 (≈ 9.36 µM) | 0.06 (≈ 0.181 µM) |  | 1.6 (≈ 4.83 µM) | 0.2 (≈ 0.604 µM) |  | 0.8 (≈ 2.41 µM) | 0.8 (≈ 2.41 µM) | 0.1 (≈ 0.302 µM) |  | ED50 (Mus musculus [6]): 5 mg/kg; ED50 (Mus musculus [7]): 29 mg/kg; ED50 (Mus musculus [8]): > 100 mg/kg; ED50 (Mus musculus [9]): 20 mg/kg; ED50 (Mus musculus [10]): 1 mg/kg; ED50 (Mus musculus [11]): 25 mg/kg; ED50 (Mus musculus [12]): > 100 mg/kg; ED50 (Mus musculus [13]): 0.3 mg/kg |
| CCNCC1CCN(c2c(F)cc3c(=O)c(C(=O)O)cn(C(C)C)c3c2F)C1 (stereo not given) | 0.2 (≈ 0.508 µM) | 12.5 (≈ 31.8 µM) | 0.8 (≈ 2.03 µM) | 0.4 (≈ 1.02 µM) | 1.05 (≈ 2.67 µM) | 1.6 (≈ 4.07 µM) | 0.8 (≈ 2.03 µM) | 0.2 (≈ 0.508 µM) | 28 (≈ 71.2 µM) | 1.6 (≈ 4.07 µM) | 0.2 (≈ 0.508 µM) | 6.3 (≈ 16 µM) | 0.8 (≈ 2.03 µM) |  |
| CCNCC1CCN(c2c(F)cc3c(=O)c(C(=O)O)cn(CC(F)(F)F)c3c2F)C1 (stereo not given) | 0.4 (≈ 0.923 µM) | 6.3 (≈ 14.5 µM) | 0.8 (≈ 1.85 µM) | 0.4 (≈ 0.923 µM) | 1.05 (≈ 2.42 µM) | 1.6 (≈ 3.69 µM) | 0.4 (≈ 0.923 µM) | 0.1 (≈ 0.231 µM) | 26 (≈ 60 µM) | 0.2 (≈ 0.461 µM) | 0.4 (≈ 0.923 µM) | 3.1 (≈ 7.15 µM) | 0.8 (≈ 1.85 µM) |  |
